Columns and labels:
Bcap37 = assay: Cytotoxicity against human Bcap37 cells after 48 hrs by MTT assay; assay type: functional, cell-based; settings: Bcap37, 48 h
Method in brief: (§1)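 Log-phase tumor cells grown in RPMI 1640 with 10% FBS, diluted to 3 × 10⁴ cells/mL, and seeded in 96-well plates. Plates were held 24 h at 37 °C in 5% CO₂, then compounds were added at preset concentrations (6 wells each), with 5-fluorouracil as positive reference. After 48 h exposure, MTT in PBS (2.5 mg/mL) was added for 4 h. Formazan was dissolved in DMSO and read at 570 nm. IC50 is the concentration giving 50% survival; results are the mean of three experiments in triplicate.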

MGC-803 = assay: Cytotoxicity against human MGC803 cells after 48 hrs by MTT assay; assay type: functional, cell-based; settings: MGC-803, 48 h; method in brief: as §1
SGC-7901 = assay: Cytotoxicity against human SGC7901 cells after 48 hrs by MTT assay; assay type: functional, cell-based; settings: SGC-7901, 48 h; method in brief: as §1
[1] = biological target: Telomerase reverse transcriptase (Homo sapiens, UniProt O14746); assay: Inhibition of telomerase activity in human MGC803 cells after 24 hrs by TRAP-PCR-ELISA assay
Telomerase reverse transcriptase, sequence (O14746 whole entry): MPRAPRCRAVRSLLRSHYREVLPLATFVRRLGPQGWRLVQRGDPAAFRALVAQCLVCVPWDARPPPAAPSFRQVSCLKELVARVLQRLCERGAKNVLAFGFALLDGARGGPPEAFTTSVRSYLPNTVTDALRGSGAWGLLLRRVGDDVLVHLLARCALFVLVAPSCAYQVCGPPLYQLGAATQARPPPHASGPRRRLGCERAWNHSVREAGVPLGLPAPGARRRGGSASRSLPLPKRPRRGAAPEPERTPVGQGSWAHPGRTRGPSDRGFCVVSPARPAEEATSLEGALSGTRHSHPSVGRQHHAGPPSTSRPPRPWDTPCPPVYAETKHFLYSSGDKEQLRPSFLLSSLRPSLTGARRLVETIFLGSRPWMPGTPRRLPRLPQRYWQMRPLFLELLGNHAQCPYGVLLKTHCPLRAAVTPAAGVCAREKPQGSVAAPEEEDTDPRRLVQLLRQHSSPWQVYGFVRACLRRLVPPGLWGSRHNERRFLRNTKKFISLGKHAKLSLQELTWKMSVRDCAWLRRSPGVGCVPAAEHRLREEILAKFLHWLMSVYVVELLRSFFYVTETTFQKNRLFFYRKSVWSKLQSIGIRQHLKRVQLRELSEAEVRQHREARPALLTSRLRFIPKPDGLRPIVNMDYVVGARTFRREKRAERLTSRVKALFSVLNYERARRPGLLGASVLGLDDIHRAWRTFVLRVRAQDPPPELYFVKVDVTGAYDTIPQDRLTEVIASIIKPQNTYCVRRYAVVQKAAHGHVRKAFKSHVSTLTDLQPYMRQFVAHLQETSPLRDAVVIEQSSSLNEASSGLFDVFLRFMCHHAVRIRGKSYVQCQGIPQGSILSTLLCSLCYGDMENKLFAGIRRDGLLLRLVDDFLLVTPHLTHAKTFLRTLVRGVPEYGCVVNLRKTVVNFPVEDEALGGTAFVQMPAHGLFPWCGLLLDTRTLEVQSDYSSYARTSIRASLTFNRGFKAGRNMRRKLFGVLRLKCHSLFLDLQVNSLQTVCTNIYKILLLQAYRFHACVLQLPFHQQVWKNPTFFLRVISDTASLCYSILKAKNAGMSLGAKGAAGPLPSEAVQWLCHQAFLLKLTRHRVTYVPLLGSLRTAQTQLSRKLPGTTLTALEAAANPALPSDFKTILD

| Compound | IC50 (Bcap37) [µM] | IC50 (MGC-803) [µM] | IC50 (SGC-7901) [µM] | IC50 [1] [µM] |
| --- | --- | --- | --- | --- |
| CC1=NN(C(=O)CN2CCC(O)CC2)C(c2ccccc2O)C1 (stereo not given) | 18.7 | 4.12 | 5.71 | 9.11 |
| CC1=NN(C(=O)CN2CCCCC2C)C(c2ccccc2O)C1 (stereo not given) | 16.3 | 11.7 | 11.2 | – |
| CCC1CCCCN1CC(=O)N1N=C(C)CC1c1ccccc1O (stereo not given) | 10.7 | 15.7 | 12.9 | – |
| CC1=NN(C(=O)CN2CCC(C)CC2)C(c2ccccc2O)C1 (stereo not given) | 6.81 | 3.55 | 4.6 | 5.99 |
| CC1=NN(C(=O)CN2CCCCC2C(N)=O)C(c2ccccc2O)C1 (stereo not given) | 41.1 | 38.8 | 39.2 | – |
| CC1=NN(C(=O)CN2CCC(C(F)(F)F)CC2)C(c2ccccc2O)C1 (stereo not given) | 8.55 | 2.64 | 3.22 | 8.81 |
| CC1=NN(C(=O)CN2CCCCC2[N+](=O)[O-])C(c2ccccc2O)C1 (stereo not given) | 32.3 | 28.3 | 30.7 | 42.1 |
| CCC1CCCCN1CC(=O)N1N=C(c2cc3ccccc3oc2=O)CC1c1ccccc1 (stereo not given) | 7.3 | 8.71 | 6 | – |
| CC1CCN(CC(=O)N2N=C(c3cc4ccccc4oc3=O)CC2c2ccccc2)CC1 (stereo not given) | 6.57 | 3.01 | 4.7 | 2 |
| O=C(CN1CCC(Br)CC1)N1N=C(c2cc3ccccc3oc2=O)CC1c1ccccc1 (stereo not given) | 8.76 | 7.01 | 10.3 | 4.11 |
| O=c1[nH]cc(F)c(=O)[nH]1 [FLUOROURACIL] | 5.33 | 3.42 | 7.11 | – |
| CC[n+]1c(-c2ccccc2)c2cc(N)ccc2c2ccc(N)cc21 [HOMIDIUM BROMIDE] | – | – | – | 2.47 |

— ChEMBL document CHEMBL2010787, “Design and synthesis of novel 5-phenyl-N-piperidine ethanone containing 4,5-dihydropyrazole derivatives as potential antitumor agents” (Eur J Med Chem, 2012)
